Source: PubChem
Yeast lifespan up: yeast lifespan extension | S. cerevisiae growth with nicotinamide, OD615; deaD strain in restrictive glucose medium | inhibition of the nicotinamide effect, % at 10 µM | 0.68% of 130,000 active | AID 775;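 active = inhibition above a set limit, placed 3 SD over the median of all compounds, cut at about 26% in these data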;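 note: 0% = nicotinamide-treated wells and 100% = cells grown without nicotinamide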
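Test system – modified budding yeast, DeaD strain · Compound – single dose 10 µM compound, 0.25% DMSO · Times – culture preincubation 4 h, compound exposure 48 h, both 30 °C · Detection – optical density (absorbance) at 615 nm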
sdo1 growth: sdo1-depleted yeast growth rescue; S. cerevisiae sdo1-depleted JHY4D growth rescue, OD600 30 h; hits give high values; pdr5 snq2 efflux-pump mutant strain; z-score at 10 µM; 0.21% of 140,000 active; AID 817;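 active = z-score above 3 at both the 24 hr and the 30 hr optical density reads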;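 note: z-score against mean and SD of all compound wells on the same plate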
RAM network inh: blocks the yeast RAM network; AID 868; 1.8% of 190,000 active; S. cerevisiae dse1pr::URA3 reporter, 5-FOA growth OD615, 2 d; analog-sensitive cbk1-as2 kinase mutant strain; inhibition, % at 50 µM;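 active = inhibition above a set limit, 3 SD over mean compound inhibition, cut at about 8.4% in these data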;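 note: 0% = DMSO-only wells with no growth and 100% = 10 µM 1-NA-PP1 full growth; inhibition rescues growth on 5-FOA so higher OD means more RAM inhibition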
Yeast growth inh: chemicals that inhibit yeast BB579 growth in restrictive medium (lifespan-shortening candidates) | AID 804 | inhibition, % at 10 µM | S. cerevisiae BB579 growth, OD615, 48 h | 0.51% of 140,000 active;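 active = inhibition above a set limit, 3 SD over the mean compound inhibition, cut at about 44% in these data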
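Test system: DeaD yeast strain BB579 / Buffer or medium: restrictive glucose-based CSMM-D medium / Doses: single 10 µM dose / Schedule: 4 h cell preincubation, 48 h compound exposure, 30 °C humidified / Technique: culture absorbance at 615 nm / Controls: amphotericin B positive control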
Numbers without * were called inactive. Most compounds without a hit are left out; they make up all but 2.7% or so of the library.

What do the screens show for `Nc1nc2sc3c(c2c(=O)s1)CCCC3`?
Yeast lifespan up: -20.9; sdo1 growth: -1.38; RAM network inh: -1.5; Yeast growth inh: 52.8*

How did CC(=O)NC(Cc1ccccc1)C(=O)OCC(=O)c1ccc(Cl)cc1 (stereo not given) do in these assays?
Yeast lifespan up: 2.8; sdo1 growth: -0.27; RAM network inh: 0.1; Yeast growth inh: -52.3

Results for COc1ccc(S(=O)(=O)N(CC(=O)NC(C)C)Cc2ccccc2)cc1 ?
Yeast lifespan up: -6.1; sdo1 growth: -0.18; RAM network inh: 1.2; Yeast growth inh: -20.3

How did CCCC(=O)C1C(=O)CC(CC(C)SCC)CC1=O (stereo not given) do in these assays?
Yeast lifespan up: 96.8*; sdo1 growth: 0.27; RAM network inh: -1.3; Yeast growth inh: -35.7

How did COc1cc2c(cc1NC(=O)c1cc(-c3ccccn3)nc3ccccc13)oc1ccccc12 do in these assays?
Yeast lifespan up: -3.9; sdo1 growth: -0.98; RAM network inh: 2.4; Yeast growth inh: -41.5

What do the screens show for `Cc1nn(-c2ccccc2)c(N)c1N=Nc1ccc(Cl)cc1`?
Yeast lifespan up: -8.7; sdo1 growth: -1.1; RAM network inh: 10.4*; Yeast growth inh: 14.2

How did Cc1c(C(=O)NN2CCOCC2)oc2c1ccc1ccccc12 do in these assays?
RAM network inh: -0.7

How did O=c1cc(O)c2c(=O)n(-c3ccccc3)c3c(c2o1)CCCCC3 do in these assays?
Yeast lifespan up: 77.5*; sdo1 growth: 0.08; RAM network inh: -0.4; Yeast growth inh: -56.2

What do the screens show for `Cc1ccc(S(=O)(=O)N2CCC(=O)N(C(CO)Cc3ccccc3)CC2)cc1` (stereo not given)?
Yeast lifespan up: 1.7; sdo1 growth: 0.35; RAM network inh: 0.8; Yeast growth inh: -31.5

Results for CCOC(=O)C1=C(N)OC2=C(C(=O)CCC2)C1c1sccc1C (stereo not given) ?
Yeast lifespan up: 47.4*; sdo1 growth: 0.96; RAM network inh: 0.9; Yeast growth inh: -7.9

How did CC(OC(=O)c1oc2ccccc2c1COc1ccccc1)C(=O)NC(N)=O (stereo not given) do in these assays?
RAM network inh: 3.5

What do the screens show for `COc1ccc(-c2cc(C(=O)N3CCN(c4ncccn4)CC3)c3ccccc3n2)c(OC)c1`?
Yeast lifespan up: -5.4; sdo1 growth: -1.27; RAM network inh: 0.6; Yeast growth inh: 59.2*

How did O=C(CN1C(=O)/C(=C\C=C\c2ccccc2)SC1=S)Nc1ccc(F)cc1 do in these assays?
Yeast lifespan up: 5.0; sdo1 growth: -0.44; RAM network inh: 9.7*; Yeast growth inh: -27.6

Results for Cc1ccc(CNC(=O)CCC2CCCN(Cc3cccc4cccnc34)C2)o1 (stereo not given) ?
RAM network inh: 2.3

Results for COc1cccc(NC(=O)CSc2nc3c(c(-c4ccco4)c2C#N)CCCC3)c1 ?
Yeast lifespan up: -5.3; sdo1 growth: 0.41; RAM network inh: 9.2*; Yeast growth inh: -16.0

Results for CCCCC(c1nnnn1CC1CCCO1)N1CCN(c2nc3ccccc3s2)CC1 (stereo not given) ?
Yeast lifespan up: 72.8*; sdo1 growth: -1.36; RAM network inh: 2.1; Yeast growth inh: -36.3

What do the screens show for `O=C(NCc1ccccc1)C1=C[C@H](C2CCCCC2)C[C@H](OCc2ccc(CO)cc2)O1`?
RAM network inh: 11.2*

How did CCC(CC)=NNc1ccc([N+](=O)[O-])cc1[N+](=O)[O-] do in these assays?
RAM network inh: 0.4

How did CCOCCCNC(=O)C(c1ccc(OC)cc1)N(Cc1ccc2c(c1)OCO2)C(=O)c1ccccc1O (stereo not given) do in these assays?
RAM network inh: 0.2

How did O=C(CCn1c(=O)c2sccc2n(CC(=O)OCc2ccccc2)c1=O)NCc1ccccc1 do in these assays?
Yeast lifespan up: 9.9; sdo1 growth: -0.59; RAM network inh: 11.3*; Yeast growth inh: -46.2

Results for O=C1NC(=S)S/C1=C\c1ccc(SCc2ccco2)o1 ?
Yeast lifespan up: 3.5; sdo1 growth: -1.25; RAM network inh: 4.0; Yeast growth inh: -40.2

Results for O=C(COc1c(Br)cc(Br)c2cccnc12)N1CCCCC1 ?
RAM network inh: -1.1

How did N#CC1(Cc2ccc([N+](=O)[O-])cc2)c2ccccc2C=CN1C(=O)c1ccccc1 (stereo not given) do in these assays?
Yeast lifespan up: -6.8; sdo1 growth: -0.85; RAM network inh: 4.7; Yeast growth inh: -27.1

How did CCN1C(=O)/C(=C\c2nc3ccccc3c(=O)n2-c2ccccc2)c2ccccc21 do in these assays?
Yeast lifespan up: 7.5; sdo1 growth: -1.44; RAM network inh: 9.6*; Yeast growth inh: -69.1

How did CCOC(=O)C1=C(N)N(c2cc(S(=O)(=O)N3CCOCC3)ccc2Cl)C(=O)C1 do in these assays?
RAM network inh: -0.1

Results for COc1ccc(/C=C/C(=O)c2ccoc2)cc1 ?
Yeast lifespan up: -13.6; sdo1 growth: -0.9; RAM network inh: -0.3; Yeast growth inh: -40.2

What do the screens show for `C/C(=N\NC(=O)c1cccc(Cl)c1)C1C(=O)c2ccccc2C1=O`?
Yeast lifespan up: 43.2*; sdo1 growth: 2.11; RAM network inh: 4.9; Yeast growth inh: -40.2

Results for Cn1c(=O)c2c(nc(Br)n2Cc2ccc3ccccc3c2)n(C)c1=O ?
Yeast lifespan up: 38.4*; sdo1 growth: -1.42; RAM network inh: 4.5; Yeast growth inh: -7.0

How did O=C(/C=C/c1ccc2c(c1)OCO2)NCCSCc1ccc(Cl)cc1 do in these assays?
Yeast lifespan up: -4.6; sdo1 growth: -1.28; RAM network inh: 0.2; Yeast growth inh: -15.2

Results for O=C(NC(NC(=S)Nc1ccccc1Cl)C(Cl)(Cl)Cl)c1cccc(Cl)c1 (stereo not given) ?
Yeast lifespan up: 3.3; sdo1 growth: -0.06; RAM network inh: 9.4*; Yeast growth inh: -12.3

Results for COc1ccccc1N(CC(O)Cn1c2ccccc2c2ccccc21)S(=O)(=O)c1ccccc1 (stereo not given) ?
Yeast lifespan up: 0.7; sdo1 growth: -0.62; RAM network inh: 6.5; Yeast growth inh: -26.1

How did CN(c1ccc(F)cc1)S(=O)(=O)c1ccc(Cl)c(C(=O)OCC(=O)NCc2ccco2)c1 do in these assays?
RAM network inh: 5.6

Results for CCCCCC(=O)NC(=S)Nc1ccc(N2CCCCC2)c(Cl)c1 ?
Yeast lifespan up: 1.8; sdo1 growth: 0.39; RAM network inh: 9.6*; Yeast growth inh: -26.7

What do the screens show for `C/C(=N\NC(=O)CCc1ccccc1)C1C(=O)c2ccccc2C1=O`?
RAM network inh: 3.0

What do the screens show for `O=C(CCN1C(=O)/C(=C/c2ccccc2)SC1=S)NNC(=O)c1ccncc1`?
RAM network inh: 8.8*

How did CN(C)c1ccc(/C=N/NC(=O)c2cccc(C(=O)N/N=C/c3ccc(N(C)C)cc3)n2)cc1 do in these assays?
RAM network inh: 9.9*

What do the screens show for `COCCCNC(=S)NCCCNc1nc2cc(C)cc(C)c2cc1C#N`?
RAM network inh: 1.9

Results for c1ccc(-c2c(-c3ccccc3)n(Cc3ccco3)c3ncnc(NCCCn4ccnc4)c23)cc1 ?
Yeast lifespan up: 43.1*; sdo1 growth: -2.74; RAM network inh: -0.6; Yeast growth inh: -62.5

Results for O=C1NC(=S)S/C1=C\c1ccc(SCc2ccccc2)o1 ?
Yeast lifespan up: 5.2; sdo1 growth: -0.66; RAM network inh: 10.0*; Yeast growth inh: -26.2

How did CCCCCCCCCCCCCCCC[n+]1cccc2ccccc21 do in these assays?
Yeast lifespan up: -12.6; sdo1 growth: -0.99; RAM network inh: -1.6; Yeast growth inh: 99.7*
